What was measured:
Type in all cases: functional
[1] = system: Staphylococcus aureus; assay: Antimicrobial activity against heterogeneous vancomycin-intermediate Staphylococcus aureus assessed as susceptible isolates by agar dilution method
In short: (§1)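 MICs by agar dilution for all 200 MRSA blood isolates (oxacillin, rifampin, gentamicin, levofloxacin, erythromycin, vancomycin, teicoplanin, tigecycline, ceftobiprole, linezolid). Isolates were grouped by PAP-AUC ratio against S. aureus Mu3: below 0.9 VSSA, 0.9 to 1.3 hVISA, 1.3 or more VISA.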

[2] = system: Staphylococcus aureus; assay: Antimicrobial activity against SCCmec type III vancomycin-intermediate Staphylococcus aureus isolate b6k1642 by agar dilution method
In short: (§2)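 Agar-dilution MICs were measured on a subset of 200 blood MRSA isolates from China. Agents: oxacillin, rifampin, gentamicin, levofloxacin, erythromycin, vancomycin, teicoplanin, tigecycline, ceftobiprole and linezolid. Phenotype came from the PAP-AUC ratio of each isolate to S. aureus Mu3 (VSSA <0.9; hVISA 0.9 to 1.3; VISA ≥1.3), read on BHI agar with 0 to 8.0 mg/liter vancomycin after 48 h at 35°C.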

[3] = system: Staphylococcus aureus; assay: Antimicrobial activity against SCCmec type II vancomycin-intermediate Staphylococcus aureus isolate 07b63 by agar dilution method; in short: as §2
[4] = system: Staphylococcus aureus; assay: Antimicrobial activity against vancomycin-susceptible Staphylococcus aureus assessed as growth inhibition at 0.125 times MIC; parameters: scale not given: the % may be the effect or the level left
[5] = system: Staphylococcus aureus; assay: Antimicrobial activity against SCCmec type III vancomycin-intermediate Staphylococcus aureus isolate b2k3421 by agar dilution method; in short: as §2
[6] = system: Staphylococcus aureus; assay: Antimicrobial activity against SCCmec type III vancomycin-intermediate Staphylococcus aureus isolate b5k3578 by agar dilution method; in short: as §2
[7] = system: Staphylococcus aureus; assay: Antimicrobial activity against heterogeneous vancomycin-susceptible Staphylococcus aureus assessed as intermediate isolates by agar dilution method
[8] = system: Staphylococcus aureus; assay: Antimicrobial activity against vancomycin-susceptible Staphylococcus aureus by agar dilution method; in short: as §2
[9] = system: Staphylococcus aureus; assay: Antimicrobial activity against vancomycin-susceptible Staphylococcus aureus assessed as growth inhibition at 4 times MIC; parameters: scale not given: the % may be the effect or the level left
[10] = system: Staphylococcus aureus; assay: Antimicrobial activity against SCCmec type III vancomycin-intermediate Staphylococcus aureus isolate b3k2345 by agar dilution method; in short: as §2
[11] = system: Staphylococcus aureus; assay: Antimicrobial activity against heterogeneous vancomycin-intermediate Staphylococcus aureus assessed as intermediate isolates by agar dilution method; in short: as §1
[12] = system: Staphylococcus aureus; assay: Antimicrobial activity against SCCmec type III vancomycin-intermediate Staphylococcus aureus isolate gs07022 by agar dilution method; in short: as §2
[13] = system: Staphylococcus aureus; assay: Antimicrobial activity against vancomycin-susceptible Staphylococcus aureus assessed as growth inhibition at 2 times MIC; parameters: scale not given: the % may be the effect or the level left
[14] = system: Staphylococcus aureus; assay: Antimicrobial activity against vancomycin-intermediate Staphylococcus aureus by agar dilution method; in short: as §2
[15] = system: Staphylococcus aureus; assay: Antimicrobial activity against SCCmec type III vancomycin-intermediate Staphylococcus aureus isolate b6k7974 by agar dilution method; in short: as §2
[16] = system: Staphylococcus aureus; assay: Antimicrobial activity against heterogeneous vancomycin-intermediate Staphylococcus aureus assessed as growth inhibition at 16 times MIC; parameters: scale not given: the % may be the effect or the level left
[17] = system: Staphylococcus aureus; assay: Antimicrobial activity against heterogeneous vancomycin-intermediate Staphylococcus aureus by agar dilution method; in short: as §2
[18] = system: Staphylococcus aureus; assay: Antimicrobial activity against SCCmec type III vancomycin-intermediate Staphylococcus aureus isolate b4k6307 by agar dilution method; in short: as §2
[19] = system: Staphylococcus aureus; assay: Antimicrobial activity against SCCmec type III vancomycin-intermediate Staphylococcus aureus isolate zj07028 by agar dilution method; in short: as §2
[20] = system: Staphylococcus aureus; assay: Antimicrobial activity against heterogeneous vancomycin-intermediate Staphylococcus aureus assessed as growth inhibition at 0.25 times MIC; parameters: scale not given: the % may be the effect or the level left
[21] = system: Staphylococcus aureus; assay: Antimicrobial activity against vancomycin-susceptible Staphylococcus aureus assessed as growth inhibition at MIC; parameters: scale not given: the % may be the effect or the level left
[22] = system: Staphylococcus aureus; assay: Antimicrobial activity against vancomycin-susceptible Staphylococcus aureus assessed as growth inhibition at 0.25 times MIC; parameters: scale not given: the % may be the effect or the level left
[23] = system: Staphylococcus aureus; assay: Antimicrobial activity against SCCmec type III vancomycin-intermediate Staphylococcus aureus isolate b5k3529 by agar dilution method; in short: as §2
[24] = system: Staphylococcus aureus; assay: Antimicrobial activity against SCCmec type III vancomycin-intermediate Staphylococcus aureus isolate b3k5923 by agar dilution method; in short: as §2
[25] = system: Staphylococcus aureus; assay: Antimicrobial activity against heterogeneous vancomycin-intermediate Staphylococcus aureus assessed as growth inhibition at 2 times MIC; parameters: scale not given: the % may be the effect or the level left
[26] = system: Staphylococcus aureus; assay: Antimicrobial activity against heterogeneous vancomycin-susceptible Staphylococcus aureus assessed as susceptible isolates by agar dilution method; in short: as §1
[27] = system: Staphylococcus aureus; assay: Antimicrobial activity against SCCmec type III vancomycin-intermediate Staphylococcus aureus isolate 15b52 by agar dilution method; in short: as §2
[28] = system: Staphylococcus aureus; assay: Antimicrobial activity against SCCmec type III vancomycin-intermediate Staphylococcus aureus isolate bd4768 by agar dilution method; in short: as §2
[29] = system: Staphylococcus aureus; assay: Antimicrobial activity against SCCmec type II vancomycin-intermediate Staphylococcus aureus isolate 4sy39 by agar dilution method; in short: as §2
[30] = system: Staphylococcus aureus; assay: Antimicrobial activity against SCCmec type III vancomycin-intermediate Staphylococcus aureus isolate xa07029 by agar dilution method; in short: as §2
[31] = system: Staphylococcus aureus; assay: Antimicrobial activity against heterogeneous vancomycin-intermediate Staphylococcus aureus assessed as growth inhibition at MIC; parameters: scale not given: the % may be the effect or the level left
[32] = system: Staphylococcus aureus; assay: Antimicrobial activity against heterogeneous vancomycin-intermediate Staphylococcus aureus assessed as growth inhibition at 0.5 times MIC; parameters: scale not given: the % may be the effect or the level left
[33] = system: Staphylococcus aureus; assay: Antimicrobial activity against heterogeneous vancomycin-intermediate Staphylococcus aureus assessed as growth inhibition at 0.125 times MIC; parameters: scale not given: the % may be the effect or the level left
[34] = system: Staphylococcus aureus; assay: Antimicrobial activity against SCCmec type II vancomycin-intermediate Staphylococcus aureus isolate 4sy32 by agar dilution method; in short: as §2
[35] = system: Staphylococcus aureus; assay: Antimicrobial activity against heterogeneous vancomycin-intermediate Staphylococcus aureus assessed as growth inhibition at 4 times MIC; parameters: scale not given: the % may be the effect or the level left
[36] = system: Staphylococcus aureus; assay: Antimicrobial activity against SCCmec type II vancomycin-intermediate Staphylococcus aureus isolate 6zjsau7 by agar dilution method; in short: as §2
[37] = system: Staphylococcus aureus; assay: Antimicrobial activity against SCCmec type IV vancomycin-intermediate Staphylococcus aureus isolate 06b41 by agar dilution method; in short: as §2
[38] = system: Staphylococcus aureus; assay: Antimicrobial activity against vancomycin-susceptible Staphylococcus aureus assessed as growth inhibition at 16 times MIC; parameters: scale not given: the % may be the effect or the level left
[39] = system: Staphylococcus aureus; assay: Antimicrobial activity against SCCmec type III vancomycin-intermediate Staphylococcus aureus isolate gz06040 by agar dilution method; in short: as §2
[40] = system: Staphylococcus aureus; assay: Antimicrobial activity against SCCmec type II vancomycin-intermediate Staphylococcus aureus isolate sh06024 by agar dilution method; in short: as §2
[41] = system: Staphylococcus aureus; assay: Antimicrobial activity against SCCmec type II vancomycin-intermediate Staphylococcus aureus isolate b2k4781 by agar dilution method; in short: as §2
[42] = system: Staphylococcus aureus; assay: Antimicrobial activity against vancomycin-susceptible Staphylococcus aureus assessed as growth inhibition at 0.5 times MIC; parameters: scale not given: the % may be the effect or the level left
[43] = system: Staphylococcus aureus; assay: Antimicrobial activity against SCCmec type III vancomycin-intermediate Staphylococcus aureus isolate 5zjsau3 by agar dilution method; in short: as §2
[44] = system: Staphylococcus aureus; assay: Antimicrobial activity against SCCmec type III vancomycin-intermediate Staphylococcus aureus isolate gz07030 by agar dilution method; in short: as §2
[45] = system: Staphylococcus aureus; assay: Antimicrobial activity against heterogeneous vancomycin-intermediate Staphylococcus aureus assessed as resistant isolates by agar dilution method
[46] = system: Staphylococcus aureus; assay: Antimicrobial activity against heterogeneous vancomycin-susceptible Staphylococcus aureus assessed as resistant isolates by agar dilution method
[47] = system: Staphylococcus aureus; assay: Antimicrobial activity against SCCmec type III vancomycin-intermediate Staphylococcus aureus isolate 13b16 by agar dilution method; in short: as §2
[48] = system: Staphylococcus aureus; assay: Antimicrobial activity against SCCmec type III vancomycin-intermediate Staphylococcus aureus isolate sh07043 by agar dilution method; in short: as §2
[49] = system: Staphylococcus aureus; assay: Antimicrobial activity against SCCmec type III vancomycin-intermediate Staphylococcus aureus isolate 11b091 by agar dilution method; in short: as §2
[50] = system: Staphylococcus aureus; assay: Antimicrobial activity against SCCmec type III vancomycin-intermediate Staphylococcus aureus isolate gz06051 by agar dilution method; in short: as §2

CC(=O)NC[C@H]1CN(c2ccc(N3CCOCC3)c(F)c2)C(=O)O1 [LINEZOLID]
31.2%: Activity [42]
82.7%: Activity [21]
1 µg/mL: MIC [2] | MIC [3] | MIC50 [8] | MIC [12] | MIC [14] | MIC [15] | MIC50 [17] | MIC [19] | MIC [28] | MIC [29] | MIC [30] | MIC [34] | MIC [36] | MIC [37] | MIC [39] | MIC [43] | MIC [44]
0.58%: Activity [4]
100%: Activity [1] | Activity [9] | Activity [13] | Activity [16] | Activity [25] | Activity [26] | Activity [35] | Activity [38]
0%: Activity [7] | Activity [11] | Activity [20] | Activity [33]
33.3%: Activity [32]
1.16%: Activity [22]
2 µg/mL: MIC90 [8] | MIC90 [17]
0.5 µg/mL: MIC [5] | MIC [6] | MIC [10] | MIC [18] | MIC [23] | MIC [24] | MIC [27] | MIC [40] | MIC [41]
85.2%: Activity [31]

CN[C@H](CC(C)C)C(=O)N[C@H]1C(=O)N[C@@H](CC(N)=O)C(=O)N[C@H]2C(=O)N[C@H]3C(=O)N[C@H](C(=O)N[C@H](C(=O)O)c4cc(O)cc(O)c4-c4cc3ccc4O)[C@H](O)c3ccc(c(Cl)c3)Oc3cc2cc(c3O[C@@H]2O[C@H](CO)[C@@H](O)[C@H](O)[C@H]2O[C@H]2C[C@](C)(N)[C@H](O)[C@H](C)O2)Oc2ccc(cc2Cl)[C@H]1O [VANCOMYCIN]
99.4%: Activity [21]
35.8%: Activity [42]
2 µg/mL: MIC90 [17]
100%: Activity [9] | Activity [13] | Activity [16] | Activity [26] | Activity [35] | Activity [38]
3.7%: Activity [11] | Activity [32]
0%: Activity [45] | Activity [4] | Activity [7] | Activity [20] | Activity [22] | Activity [33] | Activity [46]
85.2%: Activity [31]
96.3%: Activity [1] | Activity [25]
1 µg/mL: MIC50 [8] | MIC90 [8] | MIC50 [17]

CN(C)c1cc(NC(=O)CNC(C)(C)C)c(O)c2c1C[C@H]1C[C@H]3[C@H](N(C)C)C(O)=C(C(N)=O)C(=O)[C@@]3(O)C(O)=C1C2=O [TIGECYCLINE]
0.5 µg/mL: MIC [3] | MIC [19]
0%: Activity [7] | Activity [11]
0.25 µg/mL: MIC [2] | MIC [48] | MIC [6] | MIC90 [8] | MIC [12] | MIC [14] | MIC [15] | MIC50 [17] | MIC90 [17] | MIC [50] | MIC [27] | MIC [29] | MIC [30] | MIC [34] | MIC [36] | MIC [37] | MIC [43]
0.064 µg/mL: MIC [10] | MIC [18]
92.6%: Activity [20]
0.032 µg/mL: MIC [24]
90.2%: Activity [22]
54.3%: Activity [4]
44.4%: Activity [33]
100%: Activity [1] | Activity [9] | Activity [13] | Activity [16] | Activity [21] | Activity [25] | Activity [26] | Activity [31] | Activity [32] | Activity [35] | Activity [38] | Activity [42]
0.125 µg/mL: MIC [47] | MIC [5] | MIC50 [8] | MIC [49] | MIC [23] | MIC [28] | MIC [39] | MIC [40] | MIC [41] | MIC [44]

Nc1nc(/C(=N/O)C(=O)N[C@@H]2C(=O)N3C(C(=O)O)=C(/C=C4\CCN([C@@H]5CCNC5)C4=O)CS[C@H]23)ns1 [CEFTOBIPROLE]
96.3%: Activity [25]
33.3%: Activity [31]
27.2%: Activity [21]
4 µg/mL: MIC [36]
11.1%: Activity [32]
1 µg/mL: MIC [47] | MIC [3] | MIC [12] | MIC [18] | MIC [37] | MIC [39]
100%: Activity [1] | Activity [9] | Activity [13] | Activity [16] | Activity [26] | Activity [35] | Activity [38]
0.5 µg/mL: MIC [14] | MIC [29] | MIC [34] | MIC [43]
2.31%: Activity [22]
4.62%: Activity [42]
0%: Activity [4] | Activity [7] | Activity [11] | Activity [20] | Activity [33]
2 µg/mL: MIC [2] | MIC [48] | MIC [5] | MIC [6] | MIC50 [8] | MIC90 [8] | MIC [10] | MIC [49] | MIC [15] | MIC50 [17] | MIC90 [17] | MIC [50] | MIC [19] | MIC [23] | MIC [24] | MIC [27] | MIC [28] | MIC [30] | MIC [40] | MIC [41] | MIC [44]
